# CaV13 ICDI inh – Disruptors of the CACNA1D IQ motif to Ca2+-dependent inactivation inhibitor domain association, primary screening, Förster resonance energy transfer in intact living …; HEK cells, CFP/YFP FRET ICDI-IQ, plate reader, 10 min; percent FRET-ratio fall versus neutral wells; inhibition, % at 12.3 µM; 340,000 compounds, 0.098% hits;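 active = mean replicate inhibition of at least 30% and at least 1% of replicates passing that level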;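 also: 0% = median of the neutral control wells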
# Keap1 Nrf2 FP – Keap1-Nrf2 protein-protein interaction inhibitors, primary screen, biochemical, fluorescence polarization, single point; 340,000 compounds, 0.15% hits; inhibition, % at 9.4 µM; Kelch-like ECH-associated protein 1 (Homo sapiens), Q14145; Keap1 Kelch-Nrf2 peptide fluorescence polarization, 1536-well; in the data active = inhibition above about 12%;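 also: human Keap1 Kelch domain with fluorescein labeled Nrf2 9mer peptide probe; 0% = neutral control wells and 100% = peptide positive control; higher means more block of Keap1 binding to Nrf2 peptide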
# CAL PDZ FP-1 – untagged CAL PDZ binding inhibitors, primary screen, biochemical, fluorescence polarization, HTS; AID 602252, 2012; inhibition, % at 24.9 µM; purified CAL PDZ, TMR-peptide fluorescence polarization, 1 h; 300,000 compounds, 0.92% hits;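 active = mean inhibition of at least 30% with at least half of replicates also reaching 30%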;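 also: 0% = DMSO neutral control and 100% = excess unlabeled competitor peptide PRC23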
# LANA-H2B inh – blockers of LANA interaction with H2A/H2B – biochemical, FP readout, HTS, primary screen; AID 2629, 2010; cell-free LANA-H2A/H2B peptide, fluorescence polarization; inhibition, % (test concentration not listed); Protein LANA1 (Human herpesvirus 8 type P (isolate GK18)), Q9QR71; 320,000 compounds, 0.6% hits; in the data active = inhibition mostly above about 10%, no sharp cut-off; inactive = mostly below about 6.7%
# Target sequence (Q9QR71 whole entry, looked up): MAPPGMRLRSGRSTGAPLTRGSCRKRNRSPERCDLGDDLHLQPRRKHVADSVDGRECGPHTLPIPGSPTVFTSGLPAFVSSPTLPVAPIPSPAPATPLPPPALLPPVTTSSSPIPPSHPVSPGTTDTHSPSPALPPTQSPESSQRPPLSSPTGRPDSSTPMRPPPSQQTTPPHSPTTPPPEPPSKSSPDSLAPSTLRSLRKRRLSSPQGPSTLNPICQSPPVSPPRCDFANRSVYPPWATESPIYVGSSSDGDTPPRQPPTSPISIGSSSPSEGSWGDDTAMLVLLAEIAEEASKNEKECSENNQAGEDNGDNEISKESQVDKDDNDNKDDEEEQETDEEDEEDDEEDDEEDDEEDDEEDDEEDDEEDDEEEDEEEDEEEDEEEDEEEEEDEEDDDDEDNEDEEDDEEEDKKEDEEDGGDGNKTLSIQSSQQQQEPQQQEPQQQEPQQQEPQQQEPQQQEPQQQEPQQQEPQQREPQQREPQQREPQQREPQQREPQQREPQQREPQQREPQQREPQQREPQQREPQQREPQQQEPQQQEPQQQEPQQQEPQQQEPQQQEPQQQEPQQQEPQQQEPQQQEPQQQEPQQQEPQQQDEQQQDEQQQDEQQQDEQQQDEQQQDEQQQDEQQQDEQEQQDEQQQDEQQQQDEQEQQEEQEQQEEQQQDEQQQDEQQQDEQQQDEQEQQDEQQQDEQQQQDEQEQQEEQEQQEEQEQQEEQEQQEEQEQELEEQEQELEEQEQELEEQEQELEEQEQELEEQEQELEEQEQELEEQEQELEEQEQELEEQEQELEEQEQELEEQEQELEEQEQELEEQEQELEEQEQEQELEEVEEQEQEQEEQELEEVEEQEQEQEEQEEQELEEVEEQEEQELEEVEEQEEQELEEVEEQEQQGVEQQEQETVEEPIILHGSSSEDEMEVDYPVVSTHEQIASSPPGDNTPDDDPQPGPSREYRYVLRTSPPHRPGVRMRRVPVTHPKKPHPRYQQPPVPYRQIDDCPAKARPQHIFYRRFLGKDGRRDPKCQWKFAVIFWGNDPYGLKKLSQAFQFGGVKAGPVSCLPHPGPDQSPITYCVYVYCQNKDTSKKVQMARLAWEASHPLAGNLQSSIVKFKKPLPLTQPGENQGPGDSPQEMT
# CAL PDZ FP-2 – CAL PDZ peptide-binding inhibitors, primary screen, biochemical, fluorescence polarization, Cer-tagged CAL PDZ, HTS; Golgi-associated PDZ and coiled-coil motif-containing protein (Homo sapiens), Q9HD26; purified CAL PDZ, TMR-peptide fluorescence polarization, 1 h; inhibition, % at 20 µM; 330,000 compounds, 0.02% hits; AID 504414, 2011;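 active = highest replicate inhibition of at least 40%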;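 also: plate controls were DMSO neutral control wells for no effect and unlabeled competitor peptide control wells for full effect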
#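 System: tagged CAL PDZ domain. Schedule: 1 h room-temperature incubation prior to read. Signal: fluorescence polarization (mP). Measure: percent inhibition from loss of millipolarization.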
# LANA DNA inh – inhibitors of KSHV C-LANA binding to DNA, primary screen, biochemical, fluorescence polarization, FAM-LBS DNA, MBP-C-LANA, single point; 340,000 compounds, 0.078% hits; inhibition, % at 9 µM; Kaposi's sarcoma herpesvirus LANA C-terminal domain (residues 932-1162) DNA binding; AID 504423, 2011;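 active = highest replicate inhibition at or above 60% at 9 µM, even if other replicates fall short; inactive = all replicates below 60% inhibition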;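 also: 0% = neutral control wells and 100% = 4 µM acridine orange control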
# Keap1 TSA – Keap1 Kelch domain binders by thermal stabilisation, dose response, biophysical, thermal shift, RT-PCR instrument, cherry-pick | shares compounds with Keap1 Nrf2 FP | delta Tm; stronger effect = higher value | max delta Tm, degrees C | 400 compounds, 8% hits; in the data active = max delta Tm above about 0.48 degrees C
# Sypro dye melt – Sypro Orange dye melt without protein, dose response, artefact control for Keap1-Nrf2 interaction inhibitor project, biochemical, thermal shift counterscreen, cherry-pick; 140 tested, under 10 active; delta Tm, degrees C (no concentration beside the values); shares compounds with Keap1 Nrf2 FP; Sypro Orange dye-only thermal melt, no protein, delta Tm; top dose 26 µM; AID 651858, 2012;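 active = at highest dose tested, delta Tm positive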
# * hit, by the source's call; i = inactive; . = no result given. Most compounds without a hit are left out; they make up all but 1.5% or so of the library.
SMILES,CaV13 ICDI inh,Keap1 Nrf2 FP,CAL PDZ FP-1,LANA-H2B inh,CAL PDZ FP-2,LANA DNA inh,Keap1 TSA,Sypro dye melt
COc1cccc(C2=CC(c3cccs3)n3nnnc3N2)c1 (centres undefined),-22,15*,-2,6,0,32,-0.13,.
CC(=O)Sc1nc(-c2ccccc2)[nH]c1S(=O)(=O)c1ccc(C)cc1,.,.,.,-5,.,.,.,.
Oc1[nH]c2ccccc2c1N=Nc1ccccc1,-4,20*,-1,16*,0,3,-0.03,.
Cc1ccc(C(=O)NNC(=O)c2n[nH]c(=O)c3ccccc23)cc1C,-15,33*,.,-2,-1,15,-0.04,.
Clc1ccc(-c2noc(CN3CCOCC3)n2)cc1,-2,68*,.,5,0,.,-0.18,-22
CCOC(=O)CNC(=O)C12CC3CC(C1)CC(c1ccc(C)cc1)(C3)C2,-5,6,-1,-2,-1,3,.,.
Cc1cc(S(=O)(=O)Nc2ccc(C(=O)NCC3CCCO3)cc2)ccc1F (centres undefined),-5,.,.,5,.,.,.,.
Oc1[nH]c2ccccc2c1N=Nc1ccccc1F,-47,21*,-1,-65,-2,41,-0.1,.
C[C@@H]1CN([C@@H](C)CO)S(=O)(=O)c2ccc(Br)cc2O[C@@H]1CN(C)C(=O)C1CC1,-5,.,.,.,.,.,.,.
CCCC1C2CN(C(C)C)CC=C2C(C#N)=C(N)C1(C#N)C#N (centres undefined),-1,20*,0,30*,-1,45,-0.16,-26
COc1cc(OC)c(-c2c3cc(O)c(=O)cc-3oc3cc(O)c(O)cc23)cc1OC,-5,-199,-97,-175,-4,-32,.,.
C=CC[C@]12C[C@@]3(O[C@H](c4ccc(C(F)(F)F)cc4)N=C3C[C@H](c3ccc(OC)cc3)[C@H]1C)N(Cc1ccncc1)C2=O,-4,.,.,.,.,.,.,.
O=C1C=CC(=O)c2c(O)c(N3CCN(CCO)CC3)c(Cl)c(O)c21,-8,39*,1,.,3,4,-0.07,-22
O=[N+]([O-])c1cncc([N+](=O)[O-])c1Nc1cccc(O)c1,-3,35*,.,0,-1,27,-0.14,.
COC(=O)c1ccc([C@H]2C=C(C(=O)O)O[C@@H](OCc3ccc(CO)cc3)C2)cc1,-10,0,-1,3,-2,1,.,.
CCC(C)(C)n1nnnc1C(c1cc2ccc(OC)cc2[nH]c1=O)N1CCc2ccccc2C1 (centres undefined),-4,9.6*,1,-21,-1,35,-0.13,-24
CC1(C)CC(=O)C2=C(C1)OC(N)=C(C#N)C2c1cc2c(cc1[N+](=O)[O-])OCO2 (centres undefined),-6,15*,-2,i,-1,22,-0.01,-21
CCC1(c2ccccc2)NC(=O)N(CC(=O)Nc2ccc(OC)nc2)C1=O (centres undefined),-16,61*,-1,12,-3,88*,-0.12,.
O=S(=O)(c1ccc(Cl)cc1)N1CCCC1c1nc(-c2ccc(Cl)cc2)no1 (centres undefined),-3,1,1,3,-1,2,.,.
O=C(Nc1ccc(S(=O)(=O)N2C[C@@H]3C[C@@H](C2)c2cccc(=O)n2C3)cc1)c1ccc(F)cc1,.,-6,-4,-6,0,0,.,.
CC(C)c1ccc(C2C3CSCC=C3C(C#N)=C(N)C2(C#N)C#N)cc1 (centres undefined),.,.,.,12,.,.,.,.

# Compound activity (PubChem)
